Results from ChEMBL document CHEMBL3425433, “Discovery of bicyclic pyrazoles as class III histone deacetylase SIRT1 and SIRT2 inhibitors” (Bioorg Med Chem Lett, 2015).

Biological target: T1, NAD-dependent protein deacetylase sirtuin-1 (Homo sapiens) (UniProt Q96EB6)
T1 sequence (whole entry): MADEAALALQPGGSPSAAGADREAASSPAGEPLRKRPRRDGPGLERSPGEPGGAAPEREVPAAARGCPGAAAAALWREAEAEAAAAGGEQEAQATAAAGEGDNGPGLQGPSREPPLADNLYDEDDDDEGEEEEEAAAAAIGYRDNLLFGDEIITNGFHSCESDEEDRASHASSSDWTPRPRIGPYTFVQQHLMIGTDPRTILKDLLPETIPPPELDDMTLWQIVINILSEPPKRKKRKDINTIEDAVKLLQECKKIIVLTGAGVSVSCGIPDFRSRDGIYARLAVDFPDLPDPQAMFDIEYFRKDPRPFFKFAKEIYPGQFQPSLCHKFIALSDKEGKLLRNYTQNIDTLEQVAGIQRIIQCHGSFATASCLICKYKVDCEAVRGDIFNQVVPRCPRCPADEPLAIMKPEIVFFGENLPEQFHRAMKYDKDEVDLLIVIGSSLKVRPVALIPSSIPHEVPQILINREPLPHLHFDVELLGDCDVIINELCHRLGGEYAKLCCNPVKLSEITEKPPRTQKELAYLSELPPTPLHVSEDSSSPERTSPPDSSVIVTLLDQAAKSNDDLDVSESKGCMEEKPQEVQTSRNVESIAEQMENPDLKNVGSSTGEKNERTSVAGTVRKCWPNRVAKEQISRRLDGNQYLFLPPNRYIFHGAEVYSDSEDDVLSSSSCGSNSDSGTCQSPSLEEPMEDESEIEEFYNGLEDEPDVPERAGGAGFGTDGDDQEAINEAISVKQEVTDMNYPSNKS
Assay: Inhibition of SIRT1-mediated endogenous p53 deacetylase activity in human Namalwa cells assessed as concentration required to […] to twice the basal level after 3 hrs by ELISA
Type: cell-based
Outline: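 Namalwa cells, 50,000/well, were exposed 3 h at 37 °C, 5% CO2, to 0.005–50 µM final (0.95% DMSO). Lysates were ELISA-captured on anti-p53 (DO-1), probed overnight with anti-acetyl-Lys382-p53, then HRP conjugate and Amplex Red (15 min; ex 550/em 610 nm). IC2xB is the concentration doubling basal (lowest) fluorescence. Means of three experiments.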

Structure (SMILES): NC(=O)C1CCCc2c1[nH]c1ccc(Cl)cc21 (racemic)
- INH: 0.6 µM
